Measured values: ChEMBL document CHEMBL5321284, “Discovery of a First-in-Class Degrader for the Lipid Kinase PIKfyve” (J Med Chem, 2023)
Active and inactive are the calls of the source. The calls are words filed in the database; no cut-off is given here.

Tests used:
[1] = target: T1, von Hippel-Lindau disease tumor suppressor/1-phosphatidylinositol 3-phosphate 5-kinase (Homo sapiens) (UniProt Q9Y2I7+P40337); test: PROTAC activity at VHL/PIKfyve in human VCaP cells assessed as induction of PIKfyve degradation at 0.1 uM incubated for 24 hrs by immunoblot analysis; format: cell-based
Method in brief: (§1)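 VCaP cells treated 24 h at 0.1 or 1.0 µM; percent PIKfyve degradation determined by immunoblotting.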

[2] = target: T1, von Hippel-Lindau disease tumor suppressor/1-phosphatidylinositol 3-phosphate 5-kinase (Homo sapiens); test: PROTAC activity at VHL/PIKfyve in human VCaP cells assessed as induction of PIKfyve degradation at 1 uM incubated for 24 hrs by immunoblot analysis; format: cell-based; method in brief: as §1
VCaP [3] = test: Inhibition of autophagy in human VCaP cells assessed as increase in LC3A/B expression at 100 to 300 nM incubated for 4 hrs followed by culturing in compound-free medium for 72 hrs by immunoblot analysis; format: functional, cell-based; conditions: dose 100-300 nM
Method in brief: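 VCaP cells treated 4 h, compounds removed, cultured 72 h in compound-free medium; whole cell lysates immunoblotted for PIKfyve, LC3A/B and GAPDH (RIPA lysis, 4–12% Bis-Tris gels, PVDF, ECL).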

DU-145 [4] = test: Induction of massive cytoplasmic vacuolization in human RFP-labeled DU-145 cells at 300 nM incubated for 4 hrs; format: functional, cell-based
[5] = target: T1, von Hippel-Lindau disease tumor suppressor/1-phosphatidylinositol 3-phosphate 5-kinase (Homo sapiens); test: PROTAC activity at VHL/PIKfyve in human VCaP cells assessed as induction of PIKfyve degradation at 100 to 300 nM incubated for 4 hrs followed by culturing in compound-free medium for 72 hrs by immunoblot analysis; format: cell-based; conditions: dose 100-300 nM
VCaP [6] = test: Antiproliferative activity against human VCaP cells assessed as inhibition of cell proliferation incubated for 4 hrs followed by culturing in compound-free medium for 2 weeks by crystal violet staining based analysis; format: functional
Method in brief: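 VCaP cells treated 4 h, compound removed, then cultured 2 weeks in drug-free medium; long-term viability by crystal violet staining.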

VCaP [7] = test: Antiproliferative activity against human VCaP cells assessed as inhibition of cell proliferation incubated for 24 hrs followed by culturing in compound-free medium for 2 weeks by crystal violet staining based analysis; format: functional
Method in brief: (§2)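 VCaP cells exposed either 24 h then washed and chased 2 weeks in compound-free medium, or continuously for 2 weeks; long-term viability visualized by crystal violet staining; IC50 calculated for each condition.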

DU-145 [8] = test: Induction of massive cytoplasmic vacuolization in human RFP-labeled DU-145 cells incubated for 24 hrs; format: functional, cell-based; conditions: dose 100-3000 nM
Method in brief: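 RFP-labeled DU145 cells treated 24 h (300 nM shown); vacuole area per cell quantified from images.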

VCaP [9] = test: Antiproliferative activity against human VCaP cells assessed as inhibition of cell proliferation incubated for 2 weeks by crystal violet staining based analysis; format: functional; conditions: 336 h; method in brief: as §2

T1 sequence (P40337 whole entry partner): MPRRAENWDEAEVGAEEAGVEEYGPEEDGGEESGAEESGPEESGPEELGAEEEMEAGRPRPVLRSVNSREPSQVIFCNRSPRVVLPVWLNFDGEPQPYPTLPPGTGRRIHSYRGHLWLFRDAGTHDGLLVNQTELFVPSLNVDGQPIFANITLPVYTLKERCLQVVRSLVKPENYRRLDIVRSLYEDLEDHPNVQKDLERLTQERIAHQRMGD
T1 sequence (Q9Y2I7 2-2098 limits assumed): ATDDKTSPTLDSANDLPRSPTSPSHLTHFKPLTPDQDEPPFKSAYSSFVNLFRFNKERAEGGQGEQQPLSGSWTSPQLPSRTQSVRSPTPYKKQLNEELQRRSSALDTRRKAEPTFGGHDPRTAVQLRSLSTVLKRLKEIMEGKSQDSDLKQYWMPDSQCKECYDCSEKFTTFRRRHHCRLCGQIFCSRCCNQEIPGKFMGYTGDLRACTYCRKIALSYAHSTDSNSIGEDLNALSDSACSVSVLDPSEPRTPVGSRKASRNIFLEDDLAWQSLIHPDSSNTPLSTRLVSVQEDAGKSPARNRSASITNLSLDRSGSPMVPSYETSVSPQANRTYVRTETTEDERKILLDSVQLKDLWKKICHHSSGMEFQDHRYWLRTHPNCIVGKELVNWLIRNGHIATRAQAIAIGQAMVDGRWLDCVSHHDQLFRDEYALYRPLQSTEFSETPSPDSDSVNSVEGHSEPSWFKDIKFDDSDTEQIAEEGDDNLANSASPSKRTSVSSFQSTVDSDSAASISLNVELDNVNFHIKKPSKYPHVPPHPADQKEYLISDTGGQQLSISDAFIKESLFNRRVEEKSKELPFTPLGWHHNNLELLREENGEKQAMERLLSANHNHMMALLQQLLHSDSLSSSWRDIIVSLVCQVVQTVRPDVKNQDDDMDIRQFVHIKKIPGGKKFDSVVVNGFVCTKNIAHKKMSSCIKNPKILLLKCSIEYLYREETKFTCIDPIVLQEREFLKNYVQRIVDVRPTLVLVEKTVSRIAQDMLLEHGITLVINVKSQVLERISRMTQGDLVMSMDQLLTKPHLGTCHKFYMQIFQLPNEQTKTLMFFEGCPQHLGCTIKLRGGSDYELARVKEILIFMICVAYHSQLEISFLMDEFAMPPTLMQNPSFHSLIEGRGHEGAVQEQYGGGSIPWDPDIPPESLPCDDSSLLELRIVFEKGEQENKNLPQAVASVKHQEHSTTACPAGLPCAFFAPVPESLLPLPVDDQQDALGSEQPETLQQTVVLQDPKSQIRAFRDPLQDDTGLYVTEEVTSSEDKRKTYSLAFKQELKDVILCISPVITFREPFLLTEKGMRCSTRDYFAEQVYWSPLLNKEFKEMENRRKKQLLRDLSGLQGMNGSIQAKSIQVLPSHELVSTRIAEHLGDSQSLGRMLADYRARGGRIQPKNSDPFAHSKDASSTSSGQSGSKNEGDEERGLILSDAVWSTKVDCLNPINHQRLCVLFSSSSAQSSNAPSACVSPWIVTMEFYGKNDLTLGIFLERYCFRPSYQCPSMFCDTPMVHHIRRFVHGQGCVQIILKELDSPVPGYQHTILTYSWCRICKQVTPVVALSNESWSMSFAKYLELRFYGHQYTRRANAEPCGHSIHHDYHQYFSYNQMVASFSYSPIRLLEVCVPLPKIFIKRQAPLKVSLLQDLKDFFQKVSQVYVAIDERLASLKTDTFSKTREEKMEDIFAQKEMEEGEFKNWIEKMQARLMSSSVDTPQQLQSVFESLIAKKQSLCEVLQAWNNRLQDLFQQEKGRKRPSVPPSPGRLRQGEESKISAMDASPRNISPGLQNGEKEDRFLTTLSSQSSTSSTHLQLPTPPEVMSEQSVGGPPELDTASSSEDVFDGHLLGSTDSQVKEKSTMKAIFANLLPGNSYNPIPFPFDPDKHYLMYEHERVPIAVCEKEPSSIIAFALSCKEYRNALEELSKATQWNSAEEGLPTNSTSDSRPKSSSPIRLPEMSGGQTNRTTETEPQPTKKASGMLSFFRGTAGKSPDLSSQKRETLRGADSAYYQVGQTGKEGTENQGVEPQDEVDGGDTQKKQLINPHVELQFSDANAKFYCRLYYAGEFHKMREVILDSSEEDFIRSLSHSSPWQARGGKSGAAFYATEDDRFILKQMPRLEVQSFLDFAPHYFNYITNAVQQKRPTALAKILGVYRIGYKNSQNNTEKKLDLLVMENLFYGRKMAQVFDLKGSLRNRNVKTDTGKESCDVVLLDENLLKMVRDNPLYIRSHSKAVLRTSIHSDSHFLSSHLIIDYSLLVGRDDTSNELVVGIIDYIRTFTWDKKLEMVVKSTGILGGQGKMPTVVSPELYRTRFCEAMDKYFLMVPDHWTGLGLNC

SMILES | Activity [1] [%] | Activity [2] [%] | further results
Cc1cccc(/C=N/Nc2cc(N3CCOCC3)nc(OCCc3ccc(NC(=O)CCCCCC(=O)N[C@H](C(=O)N4C[C@H](O)C[C@H]4C(=O)NCc4ccc(-c5scnc5C)cc4)C(C)(C)C)cc3)n2)c1 | 90 | 75 | 
Cc1cccc(/C=N/Nc2cc(N3CCOCC3)nc(OCCc3ccc(NC(=O)CCCCCCCCCCC(=O)N[C@H](C(=O)N4C[C@H](O)C[C@H]4C(=O)NCc4ccc(-c5scnc5C)cc4)C(C)(C)C)cc3)n2)c1 | 48 | 3 | 
Cc1cccc(/C=N/Nc2cc(N3CCOCC3)nc(OCCc3ccc(NC(=O)CC(=O)N[C@H](C(=O)N4C[C@H](O)C[C@H]4C(=O)NCc4ccc(-c5scnc5C)cc4)C(C)(C)C)cc3)n2)c1 | 0 | 0 | 
Cc1cccc(/C=N/Nc2cc(N3CCOCC3)nc(OCCc3ccc(NC(=O)CCCCC(=O)N[C@H](C(=O)N4C[C@@H](O)C[C@H]4C(=O)NCc4ccc(-c5scnc5C)cc4)C(C)(C)C)cc3)n2)c1 | 0 | 0 | inhibition (VCaP [3]): inactive; Activity (DU-145 [4]): Active; Activity [5]: inactive; IC50 (VCaP [6]): > 3000 nM
Cc1cccc(/C=N/Nc2cc(N3CCOCC3)nc(OCCc3ccc(NC(=O)CCCCC(=O)N[C@H](C(=O)N4C[C@H](O)C[C@H]4C(=O)N[C@@H](C)c4ccc(-c5scnc5C)cc4)C(C)(C)C)cc3)n2)c1 | 47 | 44 | 
Cc1cccc(/C=N/Nc2cc(N3CCOCC3)nc(OCCc3ccccn3)n2)c1 [APILIMOD] |  |  | IC50 (VCaP [7]): 1190 nM; Activity (DU-145 [8]): Dose-Dependent Effect; IC50 (VCaP [9]): 254 nM; inhibition (VCaP [3]): inactive; Activity (DU-145 [4]): Active
Cc1cccc(/C=N/Nc2cc(N3CCOCC3)nc(OCCc3ccc(NC(=O)CCCCCCCCCC(=O)N[C@H](C(=O)N4C[C@H](O)C[C@H]4C(=O)NCc4ccc(-c5scnc5C)cc4)C(C)(C)C)cc3)n2)c1 | 64 | 41 | 
Cc1cccc(/C=N/Nc2cc(N3CCOCC3)nc(OCCc3ccc(NC(=O)CCC(=O)N[C@H](C(=O)N4C[C@H](O)C[C@H]4C(=O)NCc4ccc(-c5scnc5C)cc4)C(C)(C)C)cc3)n2)c1 | 0 | 8 | 
Cc1cccc(/C=N/Nc2cc(N3CCOCC3)nc(OCCNC(=O)CC(=O)N[C@H](C(=O)N3C[C@H](O)C[C@H]3C(=O)NCc3ccc(-c4scnc4C)cc3)C(C)(C)C)n2)c1 | 0 | 0 | 
Cc1cccc(/C=N/Nc2cc(N3CCOCC3)nc(OCCNC(=O)CCCCCCCCCC(=O)N[C@H](C(=O)N3C[C@H](O)C[C@H]3C(=O)NCc3ccc(-c4scnc4C)cc3)C(C)(C)C)n2)c1 | 72 | 32 | 
Cc1cccc(/C=N/Nc2cc(N3CCOCC3)nc(OCCc3ccc(NC(=O)CCCCCCCCC(=O)N[C@H](C(=O)N4C[C@H](O)C[C@H]4C(=O)NCc4ccc(-c5scnc5C)cc4)C(C)(C)C)cc3)n2)c1 | 81 | 45 | 
Cc1cccc(/C=N/Nc2cc(N3CCOCC3)nc(OCCc3ccc(NC(=O)CCCCCCC(=O)N[C@H](C(=O)N4C[C@H](O)C[C@H]4C(=O)NCc4ccc(-c5scnc5C)cc4)C(C)(C)C)cc3)n2)c1 | 26 | 19 | 
Cc1cccc(/C=N/Nc2cc(N3CCOCC3)nc(OCCc3ccc(NC(=O)CCCC(=O)N[C@H](C(=O)N4C[C@H](O)C[C@H]4C(=O)NCc4ccc(-c5scnc5C)cc4)C(C)(C)C)cc3)n2)c1 | 0 | 0 | 
Cc1cccc(/C=N/Nc2cc(N3CCOCC3)nc(OCCc3ccc(NC(=O)CCCCCCCC(=O)N[C@H](C(=O)N4C[C@H](O)C[C@H]4C(=O)NCc4ccc(-c5scnc5C)cc4)C(C)(C)C)cc3)n2)c1 | 84 | 92 | 
Cc1cccc(/C=N/Nc2cc(N3CCOCC3)nc(OCCNC(=O)CCCCCCCCCCC(=O)N[C@H](C(=O)N3C[C@H](O)C[C@H]3C(=O)NCc3ccc(-c4scnc4C)cc3)C(C)(C)C)n2)c1 | 67 | 21 | 

Further lines, with some results ahead:

Activity [1] [%] | Activity [2] [%] | SMILES | further results
3 | 0 | Cc1cccc(/C=N/Nc2cc(N3CCOCC3)nc(OCCNC(=O)CCCCCC(=O)N[C@H](C(=O)N3C[C@H](O)C[C@H]3C(=O)NCc3ccc(-c4scnc4C)cc3)C(C)(C)C)n2)c1 | 
0 | 10 | Cc1cccc(/C=N/Nc2cc(N3CCOCC3)nc(OCCNC(=O)CCCCC(=O)N[C@H](C(=O)N3C[C@H](O)C[C@H]3C(=O)NCc3ccc(-c4scnc4C)cc3)C(C)(C)C)n2)c1 | 
0 | 51 | Cc1cccc(/C=N/Nc2cc(N3CCOCC3)nc(OCCNC(=O)CCCCCCC(=O)N[C@H](C(=O)N3C[C@H](O)C[C@H]3C(=O)NCc3ccc(-c4scnc4C)cc3)C(C)(C)C)n2)c1 | 
30 | 17 | Cc1cccc(/C=N/Nc2cc(N3CCOCC3)nc(OCCNC(=O)CCCCCCCC(=O)N[C@H](C(=O)N3C[C@H](O)C[C@H]3C(=O)NCc3ccc(-c4scnc4C)cc3)C(C)(C)C)n2)c1 | 
0 | 0 | Cc1cccc(/C=N/Nc2cc(N3CCOCC3)nc(OCCNC(=O)CCCC(=O)N[C@H](C(=O)N3C[C@H](O)C[C@H]3C(=O)NCc3ccc(-c4scnc4C)cc3)C(C)(C)C)n2)c1 | 
32 | 31 | Cc1cccc(/C=N/Nc2cc(N3CCOCC3)nc(OCCNC(=O)CCCCCCCCC(=O)N[C@H](C(=O)N3C[C@H](O)C[C@H]3C(=O)NCc3ccc(-c4scnc4C)cc3)C(C)(C)C)n2)c1 | 
0 | 0 | Cc1cccc(/C=N/Nc2cc(N3CCOCC3)nc(OCCNC(=O)CCC(=O)N[C@H](C(=O)N3C[C@H](O)C[C@H]3C(=O)NCc3ccc(-c4scnc4C)cc3)C(C)(C)C)n2)c1 | 
